Experimental data from ChEMBL document CHEMBL4017537, “Discovery of a Potent and Specific M. tuberculosis Leucyl-tRNA Synthetase Inhibitor: (S)-3-(Aminomethyl)-4-chloro-7-(2-hydroxyethoxy)benzo[c][1,2]oxaborol-1(3H)-ol (GSK656)” (J Med Chem, 2017).
In brackets after ≈: the same amount, converted by molar mass.

How the values were obtained:
Leucine--tRNA ligase = biological target: T1, Leucine--tRNA ligase (Mycobacterium tuberculosis (strain ATCC 25618 / H37Rv), UniProt P9WFV1); experiment: Inhibition of Mycobacterium tuberculosis H37Rv N-terminal 6His-tagged LeuRS expressed in Escherichia coli BL21(DE3) assessed as L-[14C]leucine incorporation in to Escherichia coli tRNA after 20 mins by liquid scintillation counting analysis
T1 sequence (P9WFV1 whole entry): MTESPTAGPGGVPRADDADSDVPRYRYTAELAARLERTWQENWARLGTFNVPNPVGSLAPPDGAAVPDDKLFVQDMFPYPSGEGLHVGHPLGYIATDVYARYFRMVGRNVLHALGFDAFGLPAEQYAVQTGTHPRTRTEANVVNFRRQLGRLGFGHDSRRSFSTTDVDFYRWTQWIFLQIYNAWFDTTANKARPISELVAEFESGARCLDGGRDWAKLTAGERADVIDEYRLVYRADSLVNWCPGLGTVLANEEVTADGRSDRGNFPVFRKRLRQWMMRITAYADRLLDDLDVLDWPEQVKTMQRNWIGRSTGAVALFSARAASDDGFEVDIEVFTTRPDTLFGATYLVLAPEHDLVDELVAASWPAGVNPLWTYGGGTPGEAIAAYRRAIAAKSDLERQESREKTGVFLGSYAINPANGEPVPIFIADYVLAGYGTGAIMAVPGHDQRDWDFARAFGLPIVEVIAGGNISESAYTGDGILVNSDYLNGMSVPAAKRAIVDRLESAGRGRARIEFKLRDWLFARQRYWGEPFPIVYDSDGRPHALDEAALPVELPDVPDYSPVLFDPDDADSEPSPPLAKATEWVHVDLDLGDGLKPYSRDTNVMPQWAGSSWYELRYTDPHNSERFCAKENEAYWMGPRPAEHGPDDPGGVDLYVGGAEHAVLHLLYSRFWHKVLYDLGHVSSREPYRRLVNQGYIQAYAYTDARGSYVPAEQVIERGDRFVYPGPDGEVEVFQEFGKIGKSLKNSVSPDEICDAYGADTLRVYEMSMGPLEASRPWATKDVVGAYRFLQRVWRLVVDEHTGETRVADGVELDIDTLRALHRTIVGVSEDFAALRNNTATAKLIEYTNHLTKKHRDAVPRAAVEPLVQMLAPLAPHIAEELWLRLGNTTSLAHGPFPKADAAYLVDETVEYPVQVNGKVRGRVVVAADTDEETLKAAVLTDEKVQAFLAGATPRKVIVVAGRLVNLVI
Outline: (§1)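 N-terminal His6-tagged LeuRS expressed in E. coli BL21(DE3), codon-optimized. 50 mM HEPES-KOH pH 8.0, 30 mM MgCl2, 30 mM KCl, 13 μM L-[14C]leucine, 15 μM tRNA (E. coli total; brewer's yeast for human cytoplasmic enzyme), 0.02% BSA, 1 mM DTT, 30 °C. Inhibitor preincubated 20 min, started with 4 mM ATP, TCA-quenched after 7 min, filtered, scintillation counted; four-parameter logistic IC50.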

[1] = tested on: Mycobacterium tuberculosis; experiment: Antimicrobial activity against Mycobacterium tuberculosis H37Rv; format: functional
[2] = biological target: T2, Leucine--tRNA ligase, cytoplasmic (Homo sapiens, UniProt Q9P2J5); experiment: Inhibition of cytoplasmic LeuRS in human HepG2 cells assessed as reduction in protein synthesis preincubated for 48 hrs followed by L-[14C]leucine addition measured after 3 hrs by liquid scintillation counting analysis; format: cell-based
T2 sequence (Q9P2J5 whole entry): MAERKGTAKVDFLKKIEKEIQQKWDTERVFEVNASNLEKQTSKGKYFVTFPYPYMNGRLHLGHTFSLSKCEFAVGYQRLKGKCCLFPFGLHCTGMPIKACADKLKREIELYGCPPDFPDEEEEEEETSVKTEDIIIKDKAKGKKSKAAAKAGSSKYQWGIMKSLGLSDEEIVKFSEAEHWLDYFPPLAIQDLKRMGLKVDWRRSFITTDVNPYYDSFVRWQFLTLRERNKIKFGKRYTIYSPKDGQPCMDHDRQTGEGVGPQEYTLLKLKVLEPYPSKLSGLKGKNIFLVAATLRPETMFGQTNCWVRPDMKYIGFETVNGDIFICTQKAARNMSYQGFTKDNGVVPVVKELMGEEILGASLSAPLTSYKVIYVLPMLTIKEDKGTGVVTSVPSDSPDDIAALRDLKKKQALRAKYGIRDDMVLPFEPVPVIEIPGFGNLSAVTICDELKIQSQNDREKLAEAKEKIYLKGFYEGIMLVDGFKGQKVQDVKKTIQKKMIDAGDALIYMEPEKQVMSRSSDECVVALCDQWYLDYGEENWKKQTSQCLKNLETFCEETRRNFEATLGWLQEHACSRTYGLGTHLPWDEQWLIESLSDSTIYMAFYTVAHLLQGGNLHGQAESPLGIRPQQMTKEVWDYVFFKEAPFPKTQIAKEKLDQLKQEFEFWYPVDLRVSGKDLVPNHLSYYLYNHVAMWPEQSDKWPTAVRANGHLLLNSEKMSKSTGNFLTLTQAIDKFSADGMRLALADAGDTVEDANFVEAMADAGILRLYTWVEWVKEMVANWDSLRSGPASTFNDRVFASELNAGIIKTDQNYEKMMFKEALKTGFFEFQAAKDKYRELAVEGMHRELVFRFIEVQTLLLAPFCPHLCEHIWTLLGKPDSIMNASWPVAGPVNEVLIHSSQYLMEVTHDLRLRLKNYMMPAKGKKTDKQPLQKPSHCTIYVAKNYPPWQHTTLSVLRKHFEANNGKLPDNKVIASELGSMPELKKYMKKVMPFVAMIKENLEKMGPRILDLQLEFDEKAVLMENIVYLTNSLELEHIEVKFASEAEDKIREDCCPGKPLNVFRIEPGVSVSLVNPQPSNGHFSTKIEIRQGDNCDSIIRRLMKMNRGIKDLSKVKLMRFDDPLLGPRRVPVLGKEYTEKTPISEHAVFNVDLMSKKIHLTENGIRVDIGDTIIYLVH
Outline: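 HepG2 cells in DMEM/10% FCS, 3000 cells/well, exposed to compound dilutions (0.5% DMSO final) for 48 h at 37 °C. Medium then replaced with fresh medium containing 0.5 μCi L-[14C]leucine and the same compound levels for 3 h. Cells trypsinised, precipitated in ice-cold 20% TCA, filtered, washed, scintillation counted; curve-fit EC50; mean of at least duplicates.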

[3] = biological target: T2, Leucine--tRNA ligase, cytoplasmic; experiment: Inhibition of human N-terminal 6His-tagged cytoplasmic LeuRS expressed in Escherichia coli BL21(DE3) assessed as […] after 20 mins by liquid scintillation counting analysis
cytoplasmic LeuRS = experiment: Selectivity index, ratio of EC50 for inhibition of cytoplasmic LeuRS in HepG2 cells assessed as reduction in protein synthesis to MIC for Mycobacterium tuberculosis H37Rv; format: toxicity, cell-based; settings: human, read-out: Selectivity Index
Outline: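 Ratio of HepG2 protein-synthesis EC50 to MIC against M. tuberculosis H37Rv.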

HepG2 = experiment: Cytotoxicity against human HepG2 cells assessed as reduction in cell viability after 48 hrs by CellTiter-Glo assay; format: cell-based; settings: HepG2, 48 h
Outline: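 HepG2 cells seeded at 10 000/well in EMEM with 5% FCS and 2 mM glutamine. After 24 h, ten 1:2 serial compound dilutions (0.5% DMSO final) added in duplicate for 48 h. Read-out by CellTiter-Glo luminescence per table footnote; the method text also describes resazurin fluorescence (ex 515/em 590 nm). Sigmoidal variable-slope fit.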

[4] = biological target: T3, Leucine--tRNA ligase, mitochondrial (Homo sapiens, UniProt Q15031); experiment: Inhibition of human N-terminal 6His-tagged mitochondrial LeuRS expressed in Escherichia coli BL21(DE3) assessed as L-[14C]leucine incorporation in to Escherichia coli tRNA after 20 mins by liquid scintillation counting analysis; outline: as §1
T3 sequence (Q15031 whole entry): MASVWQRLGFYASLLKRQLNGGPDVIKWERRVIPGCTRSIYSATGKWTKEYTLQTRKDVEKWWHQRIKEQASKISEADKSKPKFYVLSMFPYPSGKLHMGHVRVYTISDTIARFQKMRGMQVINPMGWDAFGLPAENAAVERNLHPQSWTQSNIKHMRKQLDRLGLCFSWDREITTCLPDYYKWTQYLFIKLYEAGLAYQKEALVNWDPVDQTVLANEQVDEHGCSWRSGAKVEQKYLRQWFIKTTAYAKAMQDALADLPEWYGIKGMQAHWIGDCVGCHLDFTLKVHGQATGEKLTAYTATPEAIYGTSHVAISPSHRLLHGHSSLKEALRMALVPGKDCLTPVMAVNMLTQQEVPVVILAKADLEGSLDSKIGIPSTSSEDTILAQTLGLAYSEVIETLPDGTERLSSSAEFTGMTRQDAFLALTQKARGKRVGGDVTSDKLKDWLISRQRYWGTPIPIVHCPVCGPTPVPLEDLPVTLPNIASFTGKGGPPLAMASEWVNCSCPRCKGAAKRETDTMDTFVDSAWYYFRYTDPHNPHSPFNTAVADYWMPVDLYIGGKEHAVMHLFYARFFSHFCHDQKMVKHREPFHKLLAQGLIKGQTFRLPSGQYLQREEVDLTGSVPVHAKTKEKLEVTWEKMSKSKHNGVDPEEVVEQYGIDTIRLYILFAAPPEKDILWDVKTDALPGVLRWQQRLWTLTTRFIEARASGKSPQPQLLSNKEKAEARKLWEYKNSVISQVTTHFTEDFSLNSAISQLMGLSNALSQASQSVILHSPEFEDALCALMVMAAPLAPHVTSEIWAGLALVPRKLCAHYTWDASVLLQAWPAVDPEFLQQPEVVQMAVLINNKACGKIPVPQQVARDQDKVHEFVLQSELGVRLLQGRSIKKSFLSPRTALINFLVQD

SMILES	IC50 (Leucine--tRNA ligase) [nM]	MIC [1] [µM]	EC50 [2] [nM]	IC50 [3] [nM]	selectivity ratio (cytoplasmic LeuRS)	EC50 (HepG2) [nM]	IC50 [4] [nM]
NCC1OB(O)c2c(OCc3ccccc3)ccc(Br)c21 (racemic)	440	5 (≈ 1.74 µg/mL)	–	–	–	–	–
COc1ccc(Cl)c2c1B(O)O[C@@H]2CN	150	0.1 (≈ 0.0227 µg/mL)	105000	260000	1050	327000	> 300000
NC[C@@H]1OB(O)c2c(OCCO)ccc(Br)c21	14200	10 (≈ 3.02 µg/mL)	–	–	–	–	–
NCC1OB(O)c2c(OCCc3ccccc3)ccc(Cl)c21 (racemic)	720	5 (≈ 1.59 µg/mL)	–	–	–	–	–
NC[C@H]1OB(O)c2c(OCCCO)ccc(Br)c21	160	0.3 (≈ 0.0948 µg/mL)	–	–	–	–	–
NCC1OB(O)c2c(OCCF)ccc(Br)c21 (racemic)	260	0.2 (≈ 0.0608 µg/mL)	–	–	–	–	–
NC[C@H]1OB(O)c2c(OCCCO)ccc(Cl)c21	470	0.14 (≈ 0.038 µg/mL)	–	–	–	–	–
NCC1OB(O)c2c3c(cc(Br)c21)OCO3 (racemic)	610	> 5	–	–	–	–	–
NC[C@H]1OB(O)c2c3c(cc(Br)c21)OCCO3	120	0.03 (≈ 0.009 µg/mL)	39500	118000	1320	43200	–
NCC1OB(O)c2c(OCCc3ccccc3)ccc(Br)c21 (racemic)	470	> 5	–	–	–	–	–
NC[C@@H]1OB(O)c2c3c(cc(Br)c21)OCCO3	4200	40 (≈ 12 µg/mL)	–	–	–	–	–
NC[C@@H]1OB(O)c2c3c(cc(Cl)c21)OCCO3	12600	80 (≈ 20.4 µg/mL)	–	–	–	–	–
CCCCOc1ccc(Cl)c2c1B(O)O[C@@H]2CN	270	0.6 (≈ 0.162 µg/mL)	–	–	–	–	–
CCCOc1ccc(Cl)c2c1B(O)O[C@@H]2CN	310	0.16 (≈ 0.0409 µg/mL)	–	–	–	–	–
NCC1OB(O)c2c(OCC(F)F)ccc(Br)c21 (racemic)	240	0.31 (≈ 0.0998 µg/mL)	–	–	–	–	–
CCOc1cc(Cl)c2c(c1)B(O)OC2CN (racemic)	630	> 5	–	–	–	–	–
NCC1OB(O)c2c3c(cc(Cl)c21)OCCO3 (racemic)	130	0.31 (≈ 0.0792 µg/mL)	–	–	–	–	–
NCC1OB(O)c2c(OCCO)ccc(Br)c21 (racemic)	150	0.16 (≈ 0.0483 µg/mL)	–	–	–	–	–
CCCCOc1ccc(Br)c2c1B(O)O[C@@H]2CN	200	0.45 (≈ 0.141 µg/mL)	–	–	–	–	–
CCCOc1ccc(Br)c2c1B(O)O[C@@H]2CN	240	0.38 (≈ 0.114 µg/mL)	–	–	–	–	–
